In ChEMBL document CHEMBL4414678, “Structure Determination, Functional Characterization, and Biosynthetic Implications of Nybomycin Metabolites from a Mining Reclamation Site-Associated Streptomyces” (J Nat Prod, 2019):
≈ marks a conversion by molar mass, not a printed value. Calls of active or inactive are those of the source. No cut-off for these calls is given here.

Tests used:
Salmonella enterica = test: Antibacterial activity against Salmonella enterica ATCC 10708 after 16 to 48 hrs; type: functional
Method in brief: (§1)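 MIC determined against each bacterial strain after 16–48 h incubation, in triplicate. DMSO vehicle was the negative control, and kanamycin and ampicillin were the positive controls.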

Bacillus subtilis = test: Antibacterial activity against Bacillus subtilis ATCC 6633 after 16 to 48 hrs; type: functional; method in brief: as §1
Staphylococcus aureus = test: Antibacterial activity against Staphylococcus aureus ATCC 6538 after 16 to 48 hrs; type: functional; method in brief: as §1
Micrococcus luteus = test: Antibacterial activity against Micrococcus luteus ATCC 15307 after 16 to 48 hrs; type: functional; method in brief: as §1
Escherichia coli = test: Antibacterial activity against Escherichia coli ATCC 12435 after 16 to 48 hrs; type: functional; method in brief: as §1
A549 = test: Antiproliferative activity against human A549 cells assessed as reduction in cell viability after 72 hrs by alamar blue assay; type: functional, cell-based; conditions: A549, 72 h
Method in brief: (§2)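 Cancer cell viability measured after 72 h exposure, in triplicate, and EC50/IC50 derived. DMSO served as the negative control. Positive controls were actinomycin D at 20 μM and H2O2 at 2 mM, each taken as 0% viable cells.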

Saccharomyces cerevisiae = test: Antifungal activity against Saccharomyces cerevisiae ATCC 204508 after 16 to 48 hrs; type: functional
Method in brief: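 MIC determined against the S. cerevisiae strain after 16–48 h incubation, in triplicate. DMSO vehicle was the negative control and amphotericin B the positive control.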

PC-3 = test: Antiproliferative activity against human PC3 cells assessed as reduction in cell viability after 72 hrs by alamar blue assay; type: functional, cell-based; conditions: PC-3, 72 h; method in brief: as §2
Mycolicibacterium aurum = test: Antibacterial activity against Mycobacterium aurum ATCC 23366 after 16 to 48 hrs; type: functional; method in brief: as §1
[1] = target: Eukaryotic translation initiation factor 4E-binding protein 1 (Homo sapiens) (UniProt Q13541); test: Inhibition of 4E-BP1 phosphorylation in human HCT116 cells at 1 uM after 6 hrs by Western blot analysis; type: cell-based
Method in brief: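 HCT116 cells treated for 6 h with compound at 1 or 2 μM, or with DMSO as negative control. Lysates analysed by Western blot for phosphorylated 4E-BP1 alongside related proteins.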

Chain of Eukaryotic translation initiation factor 4E-binding protein 1 (Homo sapiens) (Q13541 whole entry): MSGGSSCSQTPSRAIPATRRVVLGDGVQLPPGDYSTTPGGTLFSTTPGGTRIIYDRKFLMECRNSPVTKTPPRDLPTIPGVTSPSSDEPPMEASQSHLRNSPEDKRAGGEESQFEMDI

## NC[C@H]1O[C@H](O[C@H]2[C@H](O)[C@@H](O[C@H]3O[C@H](CO)[C@@H](O)[C@H](N)[C@H]3O)[C@H](N)C[C@@H]2N)[C@H](O)[C@@H](O)[C@@H]1O [KANAMYCIN]
Salmonella enterica
  MIC: 14 µM (≈ 6.78 µg/mL)
Bacillus subtilis
  MIC: 2 µM (≈ 0.969 µg/mL)
Staphylococcus aureus
  MIC: 7.5 µM (≈ 3.63 µg/mL)
Micrococcus luteus
  MIC: 15 µM (≈ 7.27 µg/mL)
Escherichia coli
  MIC: 7.5 µM (≈ 3.63 µg/mL)

## Cc1cc(=O)n(C)c2c(O)c3c(cc12)c(C)cc(=O)n3C
A549
  EC50: 15.2 µM
Salmonella enterica
  MIC: > 24 µM
Saccharomyces cerevisiae
  MIC: > 24 µM
Bacillus subtilis
  MIC: 6 µM (≈ 1.71 µg/mL)
PC-3
  EC50: 1.14 µM
Staphylococcus aureus
  MIC: 12 µM (≈ 3.41 µg/mL)
Micrococcus luteus
  MIC: 12 µM (≈ 3.41 µg/mL)
Mycolicibacterium aurum
  MIC: > 24 µM
Escherichia coli
  MIC: > 24 µM

## Cc1cc(=O)n2c3c(c4c(cc13)c(C(=O)O)cc(=O)n4C)OC2
A549
  EC50: > 100 µM
Salmonella enterica
  MIC: > 24 µM
Saccharomyces cerevisiae
  MIC: > 24 µM
Bacillus subtilis
  MIC: > 24 µM
PC-3
  EC50: > 100 µM
Staphylococcus aureus
  MIC: > 24 µM
Micrococcus luteus
  MIC: > 24 µM
Mycolicibacterium aurum
  MIC: > 24 µM
Escherichia coli
  MIC: > 24 µM

## Cc1cc(=O)[nH]c2c(O)c3c(cc12)c(CO)cc(=O)n3C
A549
  EC50: > 100 µM
Salmonella enterica
  MIC: > 24 µM
Saccharomyces cerevisiae
  MIC: > 24 µM
Bacillus subtilis
  MIC: > 24 µM
PC-3
  EC50: > 100 µM
Staphylococcus aureus
  MIC: > 24 µM
Micrococcus luteus
  MIC: > 24 µM
Mycolicibacterium aurum
  MIC: > 24 µM
Escherichia coli
  MIC: > 24 µM

## C[C@@H]1[C@H](O)[C@@H](C)/C=C/C=C/C=C/C=C/C=C/C=C/C=C/[C@H](O[C@@H]2O[C@H](C)[C@@H](O)[C@H](N)[C@@H]2O)C[C@@H]2O[C@](O)(C[C@@H](O)C[C@@H](O)[C@H](O)CC[C@@H](O)C[C@@H](O)CC(=O)O[C@H]1C)C[C@H](O)[C@H]2C(=O)O [AMPHOTERICIN B]
Saccharomyces cerevisiae
  MIC: 2 µM (≈ 1.85 µg/mL)

## Cc1cc(=O)[nH]c2c1C(=O)c1c(C)cc(=O)n(C)c1C2=O
A549
  EC50: 0.25 µM
Salmonella enterica
  MIC: > 24 µM
Saccharomyces cerevisiae
  MIC: > 24 µM
[1]
  inhibition: Active
Bacillus subtilis
  MIC: 12 µM (≈ 3.41 µg/mL)
PC-3
  EC50: 0.15 µM
Staphylococcus aureus
  MIC: 12 µM (≈ 3.41 µg/mL)
Micrococcus luteus
  MIC: 12 µM (≈ 3.41 µg/mL)
Mycolicibacterium aurum
  MIC: > 24 µM
Escherichia coli
  MIC: > 24 µM

## Cc1cc(=O)n2c3c(c4c(cc13)c(CO)cc(=O)n4C)OC2
A549
  EC50: > 100 µM
Salmonella enterica
  MIC: > 24 µM
Saccharomyces cerevisiae
  MIC: > 24 µM
Bacillus subtilis
  MIC: 12 µM (≈ 3.58 µg/mL)
PC-3
  EC50: > 100 µM
Staphylococcus aureus
  MIC: > 24 µM
Micrococcus luteus
  MIC: 12 µM (≈ 3.58 µg/mL)
Mycolicibacterium aurum
  MIC: > 24 µM
Escherichia coli
  MIC: > 24 µM
